Source: ChEMBL document CHEMBL1121363, “DNA intercalating compounds as potential antitumor agents. 2. Preparation and properties of 7H-pyridocarbazole dimers” (1980)

Columns and labels:
Calf thymus DNA [1] = experiment: Dimer binding constant for DNA of calf thymus at pH 5.; format: nucleic-acid assay; settings: Bos taurus
Procedure, shortened: (§1)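 Fluorimetric competition: calf thymus DNA (B = 1.6 × 10⁻⁶ M base pairs) with ethidium dimer (6.4 × 10⁻⁷ M) equilibrated 24 h with varied dimer concentrations, 20 °C. Buffers: 0.2 M sodium acetate pH 5, or 0.1 M NaCl/0.1 M Tris-HCl pH 7.4. Ex 540/em 610 nm. Displacement curve fitted to McGhee–von Hippel equations using n set by ethidium bromide competition, giving Kap.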

Calf thymus DNA [2] = experiment: Dimer binding constant for DNA of calf thymus at pH 7.4; format: nucleic-acid assay; settings: Bos taurus; procedure, shortened: as §1
Calf thymus DNA [3] = experiment: Displacement of ethidium from DNA of calf thymus at pH 7.4; format: nucleic-acid assay; settings: Bos taurus
Procedure, shortened: (§2)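 Ethidium dimer (6.4 × 10⁻⁷ M) pre-bound to calf thymus DNA (1.6 × 10⁻⁶ M base pairs), 24 h equilibration with competing dimer, 20 °C, in 0.2 M sodium acetate pH 5 or 0.1 M NaCl/0.1 M Tris-HCl pH 7.4. Fluorescence ex 540, em 610 nm. rf50 = ratio of total dimer to DNA base pairs displacing 50% of bound ethidium dimer.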

Calf thymus DNA [4] = experiment: Displacement of ethidium from DNA of calf thymus at pH 5; format: nucleic-acid assay; settings: Bos taurus; procedure, shortened: as §2
Mus musculus [5] = experiment: Evaluated for the antitumor activity against L1210 Murine leukemia at optimum intraperitoneal dose 0.8 of the MTD
Mus musculus [6] = experiment: Evaluated for the antitumor activity against L1210 Murine leukemia at optimum intraperitoneal dose 0.4 of the MTD
Mus musculus [7] = experiment: Evaluated for the antitumor activity against L1210 Murine leukemia at optimum intraperitoneal dose 0.5 of the MTD
Mus musculus [8] = experiment: Evaluated for the antitumor activity against L1210 Murine leukemia at optimum intraperitoneal dose 0.25 of the MTD
Mus musculus [9] = experiment: Evaluated for the antitumor activity against L1210 Murine leukemia at optimum intraperitoneal dose 0.2 of the MTD

Compound	K app (Calf thymus DNA [1])	K app (Calf thymus DNA [2])	rf50 (Calf thymus DNA [3])	rf50 (Calf thymus DNA [4])	T/C (Mus musculus [5])	T/C (Mus musculus [6])	T/C (Mus musculus [7])	T/C (Mus musculus [8])	T/C (Mus musculus [9])
Oc1ccc2[nH]c3ccc4c[n+](CCN5CCC(C6CCN(CC[n+]7ccc8c(ccc9[nH]c%10ccc(O)cc%10c98)c7)CC6)CC5)ccc4c3c2c1	2e+08	500000	13	0.5	–	–	–	–	–
COc1ccc2c(c1)c1c3c[n+](CCN4CCCCC4)ccc3ccc1n2C	1.8e+06	300000	20	9.5	–	–	–	–	–
Oc1ccc2[nH]c3ccc4cc[n+](CCN5CCC(C6CCN(CC[n+]7ccc8ccc9[nH]c%10ccc(O)cc%10c9c8c7)CC6)CC5)cc4c3c2c1.[Cl-].[Cl-]	5e+08	1e+07	1.2	0.32	–	157%	–	–	–
COc1ccc2[nH]c3ccc4cc[n+](CCCCCCCCCC[n+]5ccc6ccc7[nH]c8ccc(OC)cc8c7c6c5)cc4c3c2c1.[Br-].[Br-]	3e+06	3e+06	3	2.4	–	–	124%	–	–
COc1ccc2[nH]c3ccc4cc[n+](CCN(C)CCCCCN(C)CC[n+]5ccc6ccc7[nH]c8ccc(OC)cc8c7c6c5)cc4c3c2c1	1e+08	8e+06	8.4	0.8	–	–	–	–	–
[Cl-].[Cl-].c1ccc2c(c1)[nH]c1ccc3cc[n+](CCN4CCC(C5CCN(CC[n+]6ccc7ccc8[nH]c9ccccc9c8c7c6)CC5)CC4)cc3c12	3e+08	5e+06	1.4	0.4	–	–	121%	–	–
COc1ccc2[nH]c3ccc4cc[n+](CCN5CCC(CCCC6CCN(CC[n+]7ccc8ccc9[nH]c%10ccc(OC)cc%10c9c8c7)CC6)CC5)cc4c3c2c1	1e+09	4e+06	2.24	0.25	–	–	–	–	–
COc1ccc2[nH]c3ccc4cc[n+](CC(O)CN5CCC(C6CCN(CC(O)C[n+]7ccc8ccc9[nH]c%10ccc(OC)cc%10c9c8c7)CC6)CC5)cc4c3c2c1 (stereo not drawn)	1e+09	2e+07	0.72	0.24	–	–	–	–	–

The next lines start with results.

K app (Calf thymus DNA [1])	K app (Calf thymus DNA [2])	rf50 (Calf thymus DNA [3])	rf50 (Calf thymus DNA [4])	Compound	T/C (Mus musculus [5])	T/C (Mus musculus [6])	T/C (Mus musculus [7])	T/C (Mus musculus [8])	T/C (Mus musculus [9])
2e+08	1e+06	–	–	COc1ccc2[nH]c3c(C)c4cc[n+](CCN5CCC(C6CCN(CC[n+]7ccc8c(C)c9[nH]c%10ccc(OC)cc%10c9c(C)c8c7)CC6)CC5)cc4c(C)c3c2c1	–	–	–	–	–
1e+08	1e+06	–	–	Cc1c2cc[n+](CCN3CCC(C4CCN(CC[n+]5ccc6c(C)c7[nH]c8ccc(O)cc8c7c(C)c6c5)CC4)CC3)cc2c(C)c2c1[nH]c1ccc(O)cc12	–	–	–	–	–
3e+08	2e+07	0.72	0.4	COc1ccc2c(c1)c1c3c[n+](CCN4CCC(C5CCN(CC[n+]6ccc7ccc8c(c7c6)c6cc(OC)ccc6n8C)CC5)CC4)ccc3ccc1n2C.[Cl-].[Cl-]	155%	–	–	–	–
5e+08	6e+06	1.2	0.32	COc1ccc2c(c1)c1c3cc[n+](CCN4CCC(C5CCN(CC[n+]6ccc7c(ccc8c7c7cc(OC)ccc7n8C)c6)CC5)CC4)cc3ccc1n2C	–	–	–	–	–
5e+08	1e+07	0.96	0.32	COc1ccc2[nH]c3ccc4cc[n+](CCN5CCC(C6CCN(CC[n+]7ccc8ccc9[nH]c%10ccc(OC)cc%10c9c8c7)CC6)CC5)cc4c3c2c1.[Cl-].[Cl-] [DITERCALINIUM CHLORIDE]	–	–	–	216%	–
5e+08	3e+06	3.4	0.32	COc1ccc2[nH]c3ccc4c[n+](CCN5CCC(C6CCN(CC[n+]7ccc8c(ccc9[nH]c%10ccc(OC)cc%10c98)c7)CC6)CC5)ccc4c3c2c1.[Cl-].[Cl-]	–	–	–	–	130%
